# Measured values reported in paper PMC12542962 (Science Advances, 2025).
# Where two headings read alike, the source gives them in different places.
# Tests used:
# [1] = test system: CRKP; assay: Lethal CRKP pneumonia model, survival; format: in vivo, BALB/c mice; conditions: single dose; TINA 10 mg/kg, imipenem 8 mg/kg, or 10 + 8 mg/kg; n = 10
# Outline: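 Female BALB/c mice (n = 10 per group) infected with 5 × 10^7 CFU CRKP. Thirty minutes later they were treated with PBS, test compound 10 mg/kg, imipenem 8 mg/kg, or test compound plus imipenem (10 + 8 mg/kg) as a single or double dose. Survival was followed for 7 days postinfection and cumulative survival calculated.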
# [2] = test system: CRKP; assay: Resistance development assay, 20 passages; format: cell-based, K. pneumoniae; conditions: Klebsiella pneumoniae
# Outline: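 Log-phase CRKP clinical isolate diluted in LB broth containing imipenem, with or without test compound, and cultured at 37°C for serial passaging.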
# [3] = test system: CRKP, CRE, and CRAB; assay: Acute pneumonia models, blood indicators, histology and inflammation; format: in vivo, BALB/c mice; conditions: TINA 10 mg/kg or imipenem 8 mg/kg, single dose
# [4] = test system: CRKP; assay: Time-dependent killing assay; format: cell-based, K. pneumoniae; conditions: TINA 20 μg/ml or imipenem 8 μg/ml alone, 24 hours
structure (smiles),measurement,setting,value
"C[C@@H](O)[C@H]1C(=O)N2C(C(=O)O)=C(SCCN=CN)C[C@H]12 [Imipenem, imipenem]",survival rate at dpi 7,[1],30%
same,MIC,[2]; read-out: MIC after 20 passages,2050 µg/mL
same,MIC,[2]; read-out: MIC before passaging,64 µg/mL
same,effect of monotherapy on live bacteria in the lungs,[3],mere effects on eliminating live bacteria in the lungs
same,"change in bacteria counts, monotherapy",[4],increased by two orders of magnitude in bacteria counts
